{"source": "ChEMBL document CHEMBL4382192", "about": "“Discovery of a potent dual ALK and EGFR T790M inhibitor” (Eur J Med Chem, 2017)", "key": {"[1]": {"test_system": "Tyrosine-protein kinase ABL1 (Homo sapiens), P00519 [M351T]", "assay": "Binding affinity to human phosphorylated ABL1 M351T mutant (S229 to K512 residues) expressed in mammalian expression system assessed as residual binding level at 1 uM by Kinomescan method relative to control", "in_short": "(§1)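 Kinome-wide selectivity panel run by the KINOMEscan method, with the test compound at a single concentration of 1 μM. Wild-type and mutant kinases were profiled in the same screen.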"}, "[2]": {"target": "Serine/threonine-protein kinase OSR1 (Homo sapiens) (UniProt O95747)", "assay": "Binding affinity to wild-type human full length OSR1 (M1 to S527 residues) expressed in mammalian expression system assessed as residual binding level at 1 uM by Kinomescan method relative to control", "in_short": "(§2)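 Single-point kinome-wide KINOMEscan binding panel, test compound at 1 μM, run by the provider's standard protocol.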"}, "[3]": {"target": "Mitogen-activated protein kinase kinase kinase 1 (Homo sapiens) (UniProt Q13233)", "assay": "Binding affinity to wild-type human partial length MAP3K1 (L1202 to W1512 residues) expressed in mammalian expression system assessed as residual binding level at 1 uM by Kinomescan method relative to control"}, "[4]": {"target": "Tyrosine-protein kinase ZAP-70 (Homo sapiens) (UniProt P43403)", "sequence (P43403 whole entry, the tested form may be a part)": "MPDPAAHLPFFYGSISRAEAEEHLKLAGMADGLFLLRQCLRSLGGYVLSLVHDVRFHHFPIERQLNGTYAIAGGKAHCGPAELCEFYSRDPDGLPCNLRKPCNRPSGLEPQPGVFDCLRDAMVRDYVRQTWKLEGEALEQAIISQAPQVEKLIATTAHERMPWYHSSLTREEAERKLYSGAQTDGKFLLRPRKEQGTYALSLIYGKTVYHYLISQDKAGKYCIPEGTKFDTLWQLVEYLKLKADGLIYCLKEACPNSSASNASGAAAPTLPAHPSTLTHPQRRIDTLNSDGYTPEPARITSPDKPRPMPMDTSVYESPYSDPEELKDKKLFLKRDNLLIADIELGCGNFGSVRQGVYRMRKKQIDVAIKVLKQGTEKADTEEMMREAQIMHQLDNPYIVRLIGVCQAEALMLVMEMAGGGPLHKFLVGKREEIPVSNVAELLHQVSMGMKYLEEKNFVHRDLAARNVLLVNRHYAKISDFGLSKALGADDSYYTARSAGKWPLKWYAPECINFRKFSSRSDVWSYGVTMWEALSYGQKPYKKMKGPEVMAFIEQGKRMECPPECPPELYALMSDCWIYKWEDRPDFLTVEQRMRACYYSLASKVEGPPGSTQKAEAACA", "assay": "Binding affinity to wild-type human partial length ZAP70 (D20 to G299 residues) expressed in mammalian expression system assessed as residual binding level at 1 uM by Kinomescan method relative to control"}, "[5]": {"target": "MAP/microtubule affinity-regulating kinase 3 (Homo sapiens) (UniProt P27448)", "sequence (P27448 whole entry, looked up, the tested form may be a part)": "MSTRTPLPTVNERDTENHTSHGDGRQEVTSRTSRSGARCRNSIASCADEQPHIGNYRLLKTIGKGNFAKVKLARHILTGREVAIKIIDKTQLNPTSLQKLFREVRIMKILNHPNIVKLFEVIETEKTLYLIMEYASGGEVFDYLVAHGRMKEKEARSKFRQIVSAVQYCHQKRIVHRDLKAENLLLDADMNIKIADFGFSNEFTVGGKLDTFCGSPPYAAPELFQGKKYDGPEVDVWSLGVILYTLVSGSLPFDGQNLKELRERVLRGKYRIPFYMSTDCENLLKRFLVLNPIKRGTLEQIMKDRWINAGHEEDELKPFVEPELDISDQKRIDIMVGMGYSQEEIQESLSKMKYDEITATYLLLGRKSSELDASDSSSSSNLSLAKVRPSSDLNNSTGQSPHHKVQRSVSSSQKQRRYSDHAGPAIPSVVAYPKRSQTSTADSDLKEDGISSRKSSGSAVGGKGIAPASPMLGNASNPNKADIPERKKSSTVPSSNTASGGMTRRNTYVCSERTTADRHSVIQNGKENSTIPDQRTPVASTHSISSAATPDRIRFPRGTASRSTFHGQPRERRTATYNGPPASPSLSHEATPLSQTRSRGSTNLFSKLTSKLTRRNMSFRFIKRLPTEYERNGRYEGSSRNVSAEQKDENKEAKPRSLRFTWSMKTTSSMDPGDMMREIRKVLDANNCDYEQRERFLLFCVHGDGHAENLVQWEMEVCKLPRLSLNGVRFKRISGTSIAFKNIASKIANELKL", "assay": "Binding affinity to wild-type human full length MARK3 (M1 to L729 residues) expressed in bacterial expression system assessed as residual binding level at 1 uM by Kinomescan method relative to control", "in_short": "as §2"}, "[6]": {"target": "Ephrin type-B receptor 6 (Homo sapiens) (UniProt O15197)", "assay": "Binding affinity to wild-type human partial length EPHB6 (Q634 to P948 residues) expressed in mammalian expression system assessed as residual binding level at 1 uM by Kinomescan method relative to control"}, "[7]": {"target": "Serine/threonine-protein kinase haspin (Homo sapiens) (UniProt Q8TF76)", "assay": "Binding affinity to wild-type human partial length HASPIN (I452 to K798 residues) expressed in mammalian expression system assessed as residual binding level at 1 uM by Kinomescan method relative to control"}, "[8]": {"target": "Serine/threonine-protein kinase 10 (Homo sapiens) (UniProt O94804)", "assay": "Binding affinity to wild-type human partial length LOK (E16 to V314 residues) expressed in bacterial expression system assessed as residual binding level at 1 uM by Kinomescan method relative to control"}, "[9]": {"target": "Calcium/calmodulin-dependent protein kinase type 1D (Homo sapiens) (UniProt Q8IU85)", "sequence (Q8IU85 whole entry, looked up, the tested form may be a part)": "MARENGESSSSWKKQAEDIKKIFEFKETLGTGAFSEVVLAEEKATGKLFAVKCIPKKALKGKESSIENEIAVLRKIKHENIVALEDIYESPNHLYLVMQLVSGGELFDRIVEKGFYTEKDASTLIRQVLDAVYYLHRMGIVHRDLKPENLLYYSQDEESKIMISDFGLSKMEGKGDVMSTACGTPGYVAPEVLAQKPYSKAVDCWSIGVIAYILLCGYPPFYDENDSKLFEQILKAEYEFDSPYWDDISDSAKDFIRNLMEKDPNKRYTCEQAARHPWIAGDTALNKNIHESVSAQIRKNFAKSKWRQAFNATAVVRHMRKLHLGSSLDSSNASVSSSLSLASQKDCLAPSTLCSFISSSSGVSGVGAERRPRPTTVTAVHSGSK", "assay": "Binding affinity to wild-type human partial length CAMK1D (M1 to K299 residues) expressed in bacterial expression system assessed as residual binding level at 1 uM by Kinomescan method relative to control"}, "[10]": {"target": "Fibroblast growth factor receptor 2 (Homo sapiens) (UniProt P21802)", "assay": "Binding affinity to wild-type human partial length FGFR2 (D457 to E769 residues) expressed in bacterial expression system assessed as residual binding level at 1 uM by Kinomescan method relative to control"}, "[11]": {"target": "Mitogen-activated protein kinase kinase kinase 13 (Homo sapiens) (UniProt O43283)", "assay": "Binding affinity to wild-type human full length LZK (M1 to W966 residues) expressed in mammalian expression system assessed as residual binding level at 1 uM by Kinomescan method relative to control", "in_short": "as §2"}, "[12]": {"target": "Serine/threonine-protein kinase B-raf (Homo sapiens) (UniProt P15056)", "assay": "Binding affinity to wild-type human partial length BRAF (S429 to E741 residues) expressed in mammalian expression system assessed as residual binding level at 1 uM by Kinomescan method relative to control"}, "[13]": {"test_system": "Phosphatidylinositol 4,5-bisphosphate 3-kinase catalytic subunit alpha isoform (Homo sapiens), P42336 [H1047L]", "assay": "Binding affinity to human partial length PIK3CA H1047L mutant (R108 to N1068 residues) expressed in mammalian expression system assessed as residual binding level at 1 uM by Kinomescan method relative to control"}, "[14]": {"target": "Serine/threonine-protein kinase Sgk2 (Homo sapiens) (UniProt Q9HBY8)", "assay": "Binding affinity to wild-type human partial length SGK2 (L54 to C427 residues) expressed in mammalian expression system assessed as residual binding level at 1 uM by Kinomescan method relative to control"}, "[15]": {"target": "Ribosomal protein S6 kinase alpha-1 (Homo sapiens) (UniProt Q15418)", "sequence (Q15418 whole entry, the tested form may be a part)": "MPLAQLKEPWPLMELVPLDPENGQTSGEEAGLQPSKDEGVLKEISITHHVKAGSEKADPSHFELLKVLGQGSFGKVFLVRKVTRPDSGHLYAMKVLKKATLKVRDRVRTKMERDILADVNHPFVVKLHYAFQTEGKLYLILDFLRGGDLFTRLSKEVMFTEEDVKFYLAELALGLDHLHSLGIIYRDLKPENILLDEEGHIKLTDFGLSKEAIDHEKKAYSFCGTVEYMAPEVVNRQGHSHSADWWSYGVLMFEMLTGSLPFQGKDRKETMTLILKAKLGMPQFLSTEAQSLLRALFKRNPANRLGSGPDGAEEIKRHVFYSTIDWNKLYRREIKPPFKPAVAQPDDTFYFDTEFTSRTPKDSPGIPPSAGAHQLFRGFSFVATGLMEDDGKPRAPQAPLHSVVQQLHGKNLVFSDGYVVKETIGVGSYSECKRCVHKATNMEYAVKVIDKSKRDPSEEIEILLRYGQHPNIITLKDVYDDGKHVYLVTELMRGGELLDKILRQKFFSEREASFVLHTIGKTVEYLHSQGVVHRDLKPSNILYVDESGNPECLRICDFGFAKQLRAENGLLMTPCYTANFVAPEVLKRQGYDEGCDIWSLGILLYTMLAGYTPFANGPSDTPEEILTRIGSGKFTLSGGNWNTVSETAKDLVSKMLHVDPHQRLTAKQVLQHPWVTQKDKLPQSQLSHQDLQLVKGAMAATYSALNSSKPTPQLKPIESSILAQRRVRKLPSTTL", "assay": "Binding affinity to wild-type human partial length N-terminal RSK1 Kinase domain 1 (M1 to E388 residues) expressed in bacterial expression system assessed as residual binding level at 1 uM by Kinomescan method relative to control"}, "[16]": {"target": "Phosphatidylinositol 3-kinase C2 domain-containing subunit gamma (Homo sapiens) (UniProt O75747)", "assay": "Binding affinity to wild-type human partial length PIK3C2G (M1 to I1446 residues) expressed in mammalian expression system assessed as residual binding level at 1 uM by Kinomescan method relative to control"}, "[17]": {"target": "cAMP-dependent protein kinase catalytic subunit PRKX (Homo sapiens) (UniProt P51817)", "sequence (P51817 whole entry, the tested form may be a part)": "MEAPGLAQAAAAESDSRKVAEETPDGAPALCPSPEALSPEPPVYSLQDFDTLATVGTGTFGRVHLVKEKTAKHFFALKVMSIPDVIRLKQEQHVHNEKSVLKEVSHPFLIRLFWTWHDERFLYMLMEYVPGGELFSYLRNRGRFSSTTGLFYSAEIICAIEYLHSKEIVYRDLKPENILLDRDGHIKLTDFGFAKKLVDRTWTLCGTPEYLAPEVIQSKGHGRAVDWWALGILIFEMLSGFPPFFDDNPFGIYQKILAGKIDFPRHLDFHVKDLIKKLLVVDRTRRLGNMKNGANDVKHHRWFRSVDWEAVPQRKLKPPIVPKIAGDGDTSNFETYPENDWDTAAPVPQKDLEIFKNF", "assay": "Binding affinity to wild-type human partial length PRKX (M1 to F358 residues) expressed in bacterial expression system assessed as residual binding level at 1 uM by Kinomescan method relative to control"}, "[18]": {"target": "Mitogen-activated protein kinase kinase kinase 7 (Homo sapiens) (UniProt O43318)", "sequence (O43318 whole entry, the tested form may be a part)": "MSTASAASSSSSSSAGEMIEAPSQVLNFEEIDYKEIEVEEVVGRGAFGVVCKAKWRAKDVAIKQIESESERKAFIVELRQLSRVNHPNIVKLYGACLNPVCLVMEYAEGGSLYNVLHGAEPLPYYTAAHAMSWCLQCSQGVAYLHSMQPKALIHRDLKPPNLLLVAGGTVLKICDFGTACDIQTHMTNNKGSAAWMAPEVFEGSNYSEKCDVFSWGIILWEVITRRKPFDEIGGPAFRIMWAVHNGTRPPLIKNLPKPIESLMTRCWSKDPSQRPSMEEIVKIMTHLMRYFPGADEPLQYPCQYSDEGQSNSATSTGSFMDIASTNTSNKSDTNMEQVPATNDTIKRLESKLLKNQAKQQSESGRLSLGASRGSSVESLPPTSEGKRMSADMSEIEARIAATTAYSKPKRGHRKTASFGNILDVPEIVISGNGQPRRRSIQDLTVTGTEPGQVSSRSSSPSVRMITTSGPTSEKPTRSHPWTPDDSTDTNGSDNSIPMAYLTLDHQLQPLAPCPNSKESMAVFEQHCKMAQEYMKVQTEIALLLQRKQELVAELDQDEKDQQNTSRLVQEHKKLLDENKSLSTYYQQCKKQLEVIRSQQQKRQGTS", "assay": "Binding affinity to wild-type human partial length TAK1 (M1 to Q303 residues) expressed in mammalian expression system assessed as residual binding level at 1 uM by Kinomescan method relative to control"}, "[19]": {"test_system": "Fibroblast growth factor receptor 3 (Homo sapiens), P22607 [G697C]", "assay": "Binding affinity to human partial length FGFR3 G697C mutant (R442 to S771 residues) expressed in bacterial expression system assessed as residual binding level at 1 uM by Kinomescan method relative to control", "in_short": "as §1"}, "[20]": {"target": "Dual specificity mitogen-activated protein kinase kinase 1 (Homo sapiens) (UniProt Q02750)", "sequence (Q02750 whole entry, the tested form may be a part)": "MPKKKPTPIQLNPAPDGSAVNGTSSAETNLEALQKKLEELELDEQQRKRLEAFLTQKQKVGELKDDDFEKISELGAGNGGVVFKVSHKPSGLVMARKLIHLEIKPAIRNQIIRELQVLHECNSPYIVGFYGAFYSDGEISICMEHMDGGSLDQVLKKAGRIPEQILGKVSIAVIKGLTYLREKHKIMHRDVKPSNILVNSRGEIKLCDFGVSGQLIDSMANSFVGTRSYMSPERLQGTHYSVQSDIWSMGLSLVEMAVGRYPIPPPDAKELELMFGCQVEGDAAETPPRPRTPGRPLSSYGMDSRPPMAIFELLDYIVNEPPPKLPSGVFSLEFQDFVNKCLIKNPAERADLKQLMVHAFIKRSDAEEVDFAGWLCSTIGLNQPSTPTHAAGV", "assay": "Binding affinity to wild-type human full length MEK1 (M1 to V393 residues) expressed in mammalian expression system assessed as residual binding level at 1 uM by Kinomescan method relative to control", "in_short": "as §2"}, "[21]": {"target": "RAC-alpha serine/threonine-protein kinase (Homo sapiens) (UniProt P31749)", "sequence (P31749 whole entry)": "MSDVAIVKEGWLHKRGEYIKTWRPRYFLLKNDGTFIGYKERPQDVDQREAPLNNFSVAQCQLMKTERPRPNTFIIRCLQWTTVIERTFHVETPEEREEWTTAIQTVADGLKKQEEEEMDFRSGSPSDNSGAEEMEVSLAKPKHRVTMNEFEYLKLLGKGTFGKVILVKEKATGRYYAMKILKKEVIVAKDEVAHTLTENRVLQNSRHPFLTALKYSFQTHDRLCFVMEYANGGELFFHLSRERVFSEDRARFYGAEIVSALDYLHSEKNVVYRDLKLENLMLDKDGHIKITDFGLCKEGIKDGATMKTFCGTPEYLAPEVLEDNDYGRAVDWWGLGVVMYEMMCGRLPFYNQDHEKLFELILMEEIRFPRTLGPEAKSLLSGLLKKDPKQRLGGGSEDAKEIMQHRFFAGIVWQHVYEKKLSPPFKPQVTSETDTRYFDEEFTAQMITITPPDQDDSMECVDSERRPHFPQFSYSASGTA", "assay": "Binding affinity to wild-type human partial length AKT1 expressed in bacterial expression system assessed as residual binding level at 1 uM by Kinomescan method relative to control"}, "[22]": {"target": "Mast/stem cell growth factor receptor Kit (Homo sapiens) (UniProt P10721)", "assay": "Binding affinity to wild-type human partial length KIT (I571 to D952 residues) expressed in bacterial expression system assessed as residual binding level at 1 uM by Kinomescan method relative to control"}, "[23]": {"target": "Phosphatidylinositol 4-phosphate 5-kinase type-1 gamma (Homo sapiens) (UniProt O60331)", "sequence (O60331 whole entry, the tested form may be a part)": "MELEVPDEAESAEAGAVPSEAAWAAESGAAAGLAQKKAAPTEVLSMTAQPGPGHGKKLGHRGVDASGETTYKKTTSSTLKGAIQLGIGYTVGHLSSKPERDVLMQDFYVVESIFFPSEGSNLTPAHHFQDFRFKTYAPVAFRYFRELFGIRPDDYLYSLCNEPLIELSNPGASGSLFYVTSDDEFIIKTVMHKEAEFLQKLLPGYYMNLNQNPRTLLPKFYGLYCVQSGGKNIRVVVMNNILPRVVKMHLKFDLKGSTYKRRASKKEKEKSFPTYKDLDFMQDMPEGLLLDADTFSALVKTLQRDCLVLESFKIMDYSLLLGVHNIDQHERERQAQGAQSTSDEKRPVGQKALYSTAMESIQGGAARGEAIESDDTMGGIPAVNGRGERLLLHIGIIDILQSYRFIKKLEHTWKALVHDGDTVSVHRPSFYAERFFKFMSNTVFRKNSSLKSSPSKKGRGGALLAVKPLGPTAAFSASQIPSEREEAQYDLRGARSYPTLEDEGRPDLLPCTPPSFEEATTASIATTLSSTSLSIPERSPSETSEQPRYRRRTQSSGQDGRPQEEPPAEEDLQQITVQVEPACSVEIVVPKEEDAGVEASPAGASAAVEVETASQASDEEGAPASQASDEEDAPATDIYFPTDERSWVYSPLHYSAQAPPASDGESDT", "assay": "Binding affinity to wild-type human partial length PIP5K1C (M1 to T668 residues) expressed in mammalian expression system assessed as residual binding level at 1 uM by Kinomescan method relative to control"}}, "data": [{"smiles": "C=CC(=O)Nc1cc(Nc2ncc(Cl)c(Nc3ccccc3S(=O)(=O)C(C)C)n2)c(OC)cc1N(C)CCN(C)C", "values": [{"measurement": "Activity", "setting": "[1]", "value": 9.5, "unit": "%"}, {"measurement": "Activity", "setting": "[2]", "value": 16, "unit": "%"}, {"measurement": "Activity", "setting": "[3]", "value": 84, "unit": "%"}, {"measurement": "Activity", "setting": "[4]", "value": 77, "unit": "%"}, {"measurement": "Activity", "setting": "[5]", "value": 33, "unit": "%"}, {"measurement": "Activity", "setting": "[6]", "value": 15, "unit": "%"}, {"measurement": "Activity", "setting": "[7]", "value": 100, "unit": "%"}, {"measurement": "Activity", "setting": "[8]", "value": 0, "unit": "%"}, {"measurement": "Activity", "setting": "[9]", "value": 9.9, "unit": "%"}, {"measurement": "Activity", "setting": "[10]", "value": 15, "unit": "%"}, {"measurement": "Activity", "setting": "[11]", "value": 73, "unit": "%"}, {"measurement": "Activity", "setting": "[12]", "value": 95, "unit": "%"}, {"measurement": "Activity", "setting": "[13]", "value": 86, "unit": "%"}, {"measurement": "Activity", "setting": "[14]", "value": 95, "unit": "%"}, {"measurement": "Activity", "setting": "[15]", "value": 4.3, "unit": "%"}, {"measurement": "Activity", "setting": "[16]", "value": 69, "unit": "%"}, {"measurement": "Activity", "setting": "[17]", "value": 100, "unit": "%"}, {"measurement": "Activity", "setting": "[18]", "value": 35, "unit": "%"}, {"measurement": "Activity", "setting": "[19]", "value": 15, "unit": "%"}, {"measurement": "Activity", "setting": "[20]", "value": 72, "unit": "%"}, {"measurement": "Activity", "setting": "[21]", "value": 98, "unit": "%"}, {"measurement": "Activity", "setting": "[22]", "value": 39, "unit": "%"}, {"measurement": "Activity", "setting": "[23]", "value": 98, "unit": "%"}]}]}
